HSF1 inhib: HSF1 inhibitors in luciferase reporter cells, primary screen, cell-based, NIH3T3, luminescence. NIH3T3-HGL HSE-luciferase, MG132-induced, luminescence 8 h; active compounds read low. activity change, negative = inhibition, % at 7.5 µM (by protocol). 300,000 compounds, 0.77% hits;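 active = more than half of replicate wells show activity change below -50%, luminescence cut by over half; inconclusive = some wells, but at most half, below -50%; inactive = no replicate well below -50%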;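 note: luciferase reports HSF-1 transcriptional activity via heat shock element; 0% = median of DMSO wells and -100% = zero luminescence signal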
NS3 helicase inh: inhibitors of HCV NS3 helicase, primary screen, biochemical, Cy5 molecular beacon fluorescence; Hepatitis C virus NS3 helicase; NS3 helicase DNA unwinding; inhibition, % at 10.9 µM; 290,000 compounds, 0.56% hits; AID 1800, 2009;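 active = inhibition above the mean of all tested compounds plus 3 SD, set per campaign, cut at about 35% in these data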;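 note: 0% = DMSO wells and 100% = thioflavine S control wells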
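Assay system: hepatitis C virus NS3 helicase domain fragment enzyme. Also added: annealed dual-labelled DNA beacon duplex, ATP-started. Timing: 1 h reaction at 25 °C, ATP-initiated. Technique: Cy5 fluorescence at 0 and 60 min, beacon hairpin quenching. Evaluation: % inhibition of unwinding. Replication: one well per compound.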
HSF1 activator: HSF-1 activators, primary screen, NIH3T3-HGL cells, MG132 stress, luminescence, single point | AID 504408, 2011 | activation, % at 9 µM | NIH3T3-HGL HSF-1 luciferase reporter, 8 h; 100% = twice DMSO control signal | 300,000 compounds, 1.7% hits;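 active = mean replicate activation of at least 50% with a set share of replicates each reaching 50%; inconclusive = only one of those two conditions met; inactive = mean below 50% and too few replicates reaching it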;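 note: 0% = median of the neutral control wells and 100% = twice that signal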
Hep lipid drop: inhibitors of hepatocyte lipid droplet formation, primary screen, imaging, high-throughput imaging, BODIPY stain; inhibition, % at 6.5 µM; 240,000 compounds, 0.4% hits; AML12 mouse hepatocytes, oleate lipid droplets; AID 1656, 2009;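 active = lipid droplet intensity inhibited by at least 50%, with more than 500 cells counted; inconclusive = wells with under 300 cells, treated as cytotoxic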
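Test system: AML12 mouse liver cells; schedule: overnight exposure; technique: high-content imaging of BODIPY-stained droplets and DAPI nuclei; read-out: % inhibition of corrected integrated BODIPY droplet signal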
HSP90 refold inh: HSP90 inhibitors, primary screen, cell lysate, luminescence; Heat shock protein HSP 90 (rabbit reticulocyte lysate; luciferase refolding); Rabbit reticulocyte lysate, luciferase refolding luminescence, 3 h; AID 1789, 2009; inhibition, % at 5.6 µM; 290,000 compounds, 0.91% hits;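 active = inhibition above the screen-wide mean plus 3 SD, computed separately per campaign, cut at about 16% in these data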;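 note: 0% = DMSO wells and 100% = 60 µM geldanamycin wells; inhibitors lower the luminescence because luciferase stays unfolded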
Active calls of the source: *; ? = inconclusive; nt = not tested or not shown. Most compounds without a hit are left out; they make up all but 3.8% or so of the library.

SMILES | HSF1 inhib | NS3 helicase inh | HSF1 activator | Hep lipid drop | HSP90 refold inh
CCc1ccc(C(=O)COC(=O)CNC(=O)c2cccs2)cc1 | -86* | 0 | -89 | 7 | -3
COc1cc([C@@H]2c3cc4c(cc3[C@@H](O[C@@H]3O[C@@H]5CO[C@@H](C)O[C@H]5[C@H](O)[C@H]3O)[C@H]3COC(=O)[C@H]23)OCO4)cc(OC)c1O | 6 | nt | -12 | nt | nt
CCNC(=S)N/N=C/c1ccc(-c2ccccc2)o1 | 49 | -10 | 81* | -10 | 1
COC(=O)Nc1nn(-c2ccc(OC)cc2)c(=O)c(C#N)c1C | -8 | 10 | -12 | 19 | 2
C=CCc1cc(Cl)ccc1OCCOCCN(C)C | 0 | -25 | -3 | -13 | -2
CC1CCN(C(=O)CNC(=O)CNS(=O)(=O)c2ccccc2)CC1 | 0 | 1 | 8 | 0 | -1
O=C(c1ccco1)N1CCN(c2ccc(Cl)cc2)CC1 | 24 | 0 | 70* | 0 | -4
CN=c1scc(-c2cccs2)n1/N=C/c1ccccc1O | -90* | 8 | -91 | 5 | 78*
COc1ccc(-c2ccc(=O)n(Cc3c(F)cccc3Cl)n2)cc1 | 4 | 0 | 4 | nt | 1
O=C(Nc1ccc(Cl)cc1)N1CCC(c2ccccc2)C1 (stereo not drawn) | 58 | -5 | 76* | 6 | 0
O=C(COC(=O)CCS(=O)(=O)c1ccc(Cl)cc1)NCCc1ccccc1 | -7 | 1 | 2 | -6 | -8
N#CC1(NC(=O)COC(=O)c2nc(Cl)c(Cl)c(N)c2Cl)CCCCC1 | 6 | nt | 12 | nt | nt
COc1ccc(C)cc1NC(=O)C(Sc1nnc(Nc2cc(C)ccc2OC)s1)c1ccccc1 (stereo not drawn) | 1 | -13 | -4 | 73* | 6
Cc1ccc(C2=NN(C(=S)Nc3ccccc3)C(c3ccco3)C2)cc1 (stereo not drawn) | 39 | 14 | 61* | nt | 7
CSc1ccc(CN(C)Cc2cc(=O)oc3c(C)c(C)ccc23)cc1 | -69* | -5 | -75 | -13 | 0
O=C(CCNC(=O)c1ccc(Cl)cc1)Nc1ncccc1O | -87* | 0 | -89 | 21 | -3
Cc1ccc(NC(=O)Cn2cccc2)c(C)c1 | -4 | -11 | -5 | -2 | -1
O=C(NC(=S)Nc1ccccn1)c1ccccc1 | 3 | 10 | 1 | 61* | 4
COc1ccc(/C=C2\NC(=O)C(C=NCc3ccccc3)=C2O)cc1 | 7 | -10 | 25 | 3 | -3
O=C(CCCCCBr)N1CCC(CC2CC(c3cccc(Br)c3)=NO2)(C(=O)NCC2CCCCC2)CC1 (stereo not drawn) | 4 | -31 | 10 | nt | 2
COc1ccc(/C=C/C(=O)c2ccccc2)c(OC)c1 | 31 | -2 | 72* | -3 | -1
O=C(/C=C/c1ccc(Cl)cc1Cl)NC(=S)Nc1ccc(CN2CCOCC2)cc1 | 15 | -15 | 28 | -7 | 3
Cc1ccc(NS(=O)(=O)c2cc(C(=O)N3CCc4ccccc4C3)ccc2Cl)cc1 | 31 | -3 | 67* | nt | -1
O=C(C1CC(=O)N(c2ccccc2)C1)N1CCCCCC1 (stereo not drawn) | 7 | 4 | 9 | 1 | 2
Cc1ccc(C)c(NC(=O)c2ccccn2)c1 | 10 | 1 | 24 | -3 | 0
SMILES | HSF1 inhib | NS3 helicase inh | HSF1 activator | Hep lipid drop | HSP90 refold inh
CCn1nnc(NC(=O)c2cccnc2Cl)n1 | -2 | 0 | 16 | 13 | 4
C=CCOC(=O)/C(=C/c1cccc2ccccc12)NC(=O)c1ccccc1 | 54 | -7 | 72* | 38 | -8
Cc1ccc(NC(=O)Nc2ccccc2)nc1 | 33 | nt | 54* | nt | nt
Cc1ccccc1N=C/C=C1/C=C(c2ccccc2)OC(C)(C)O1 | 3 | 9 | 2 | 0 | 1
COC(=O)c1[nH]c2ccc(Br)cc2c1NC(=O)CN1CCCc2ccccc21 | 38 | -26 | 57* | nt | 2
CCN(CC)CCCN(C(=O)c1ccc(F)cc1)c1nc(-c2ccc(OC)cc2)cs1 | -26 | -45 | -39 | -14 | 4
CC1=NN(C(N)=S)C(C)(C)C1 | -55* | 3 | -66 | 2 | 3
O=C1c2ccc(Oc3cccc([N+](=O)[O-])c3)cc2C(=O)N1c1ccccn1 | -1 | -5 | 19 | 10 | 1
Nn1c(-c2ccc(F)cc2)nc2ccccc2c1=O | -3 | -4 | -22 | 14 | 1
CC(OC(=O)Cc1ccc(Br)cc1)C(=O)NC1CCCCC1C (stereo not drawn) | -7 | 0 | -6 | 2 | 0
CCOC(=O)c1ccc2nc(Nc3nc4ccc(F)cc4s3)sc2c1 | -80* | 4 | -82 | -5 | 12
CC(=O)Nc1ccc(/C=N/Nc2nncc3ccccc23)cc1 | -4 | 17 | 3 | 5 | 3
O=C1CN(C(=O)c2ccc(Br)o2)C(c2ccccc2)c2cc(Cl)ccc2N1 (stereo not drawn) | 16 | 0 | 29 | nt | 2
Cc1cc(NCc2ccccn2)n2ncc(-c3ccccc3)c2n1 | 39 | -7 | 76* | -3 | -1
NCCCCCc1nnc(SC/C=C/c2ccccc2)o1 | 57 | -39 | 97* | -9 | -1
O=C(NCc1ccc2c(c1)OCO2)C(=O)NCC1OCCCN1S(=O)(=O)c1cc(F)ccc1F (stereo not drawn) | -4 | 4 | -4 | 10 | 0
O=C(COC(=O)c1cc(=O)[nH]c2ccccc12)Nc1nc(-c2ccccc2)cs1 | 11 | -2 | 26 | nt | 2
O=C(Nc1ccc2oc(-c3ccncc3)nc2c1)c1ccc([N+](=O)[O-])o1 | 101 | -1 | 84* | nt | 0
COC(=O)C(=Cc1ccc(OCc2ccc([N+](=O)[O-])cc2)c(OC)c1)C(=O)OC | 181 | -7 | 278* | 15 | -1
CCOc1ccc(NC(=O)C2CC(=O)N3CCCN=C3S2)cc1 (stereo not drawn) | 22 | 6 | 54* | 6 | 3
Nc1ccc2c(c1)C(=O)c1ccccc1-2 | -10 | nt | -3 | nt | nt
C#CCN1C(=O)S/C(=C/c2cc(C)n(CC)c2C)C1=O | 7 | 4 | 58* | -6 | 0
Fc1ccc(-n2cc(CNCCc3ccccn3)c(-c3ccccc3Cl)n2)cc1 | -52* | -67 | -65 | -46 | 3
Cc1ccc2cc(/C=C/C(=O)c3ccco3)c(Cl)nc2c1 | 68 | 7 | 119* | -30 | 0
Cc1nnc(NCCc2ccccc2)c2ccccc12 | 28 | -11 | 54* | 4 | 6

Source: PubChem BioAssay (several laboratories)
